Assay results: PubChem BioAssay AID1526 (The Scripps Research Institute Molecular Screening Center, 2009)
Some of the results follow. Active and inactive are the calls of the source.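 The calls were made as follows: active = activation above a set limit derived from the earlier primary screen (cut at about 12% in these data); inactive = the rest.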

What follows are compounds tested against Mucolipin-3 (Homo sapiens) (UniProt Q8TDD5) (assay: human TRPML3 channel agonists, confirmation, cell-based, HEK293 TRPML3-YFP, Fluo-8 calcium, triplicate (AID 1526)). Conditions: Fluo-8 calcium fluorescence, at 3 µM, hits give high values, 100% set by carbachol, 0% by DMSO.
Procedure, shortened: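 system = human TRPML3-YFP channel stably expressed in HEK293 cells | dosing = one 3 µM nominal concentration | schedule = dye loading 1 h, 37 °C, 125 s read | technique = Fluo-8 calcium dye fluorescence | read-out = percent activation from max/basal signal ratio | benchmarks = high carbachol 87 µM, low DMSO | repeats = three replicate wells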

Chain of Mucolipin-3 (Homo sapiens) (Q8TDD5 whole entry, looked up): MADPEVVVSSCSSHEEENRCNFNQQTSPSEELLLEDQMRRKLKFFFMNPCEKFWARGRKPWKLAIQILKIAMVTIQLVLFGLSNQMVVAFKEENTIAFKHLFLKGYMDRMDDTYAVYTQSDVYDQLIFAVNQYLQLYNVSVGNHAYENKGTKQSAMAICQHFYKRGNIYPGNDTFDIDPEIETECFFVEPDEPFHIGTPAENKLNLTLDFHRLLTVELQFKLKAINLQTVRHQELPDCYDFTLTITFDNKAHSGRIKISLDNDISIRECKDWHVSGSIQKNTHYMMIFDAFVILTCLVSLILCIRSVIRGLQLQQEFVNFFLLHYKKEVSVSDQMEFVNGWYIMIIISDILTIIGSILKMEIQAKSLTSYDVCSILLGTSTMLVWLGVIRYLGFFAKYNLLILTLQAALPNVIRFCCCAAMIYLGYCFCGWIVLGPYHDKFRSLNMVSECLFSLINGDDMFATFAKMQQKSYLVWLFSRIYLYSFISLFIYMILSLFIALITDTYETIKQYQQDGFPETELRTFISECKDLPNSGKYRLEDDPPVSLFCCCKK

activation, active:
O=C(CC(O)(C(F)(F)F)C(F)(F)F)Nc1ccc(Cl)c(Cl)c1 13.9%, C=C(C)Cn1c(C)cc(C)c(S(=O)(=O)c2ccccc2C)c1=O 27.8%, COc1ccc(-c2noc(CN(C)S(=O)(=O)c3ccc(C)cc3)n2)cc1 111%, CC1(C)CCCC2=C1CC1C(=O)N(c3ccccc3)C(=O)C1C2 (stereo not drawn) 14.2%, CCOC(=O)C1=C(NC(=S)NC(=O)c2ccccc2)c2ccccc2CC1(C)C 43.6%, COc1ccc(Cl)cc1N(CC(=O)N1CCCCC1)S(C)(=O)=O 71.9%, CC1=CC(C)(C)N(C(=O)CSc2nnc(-c3ccccc3)o2)c2ccc(C)cc21 48.3%, CCN(CC)C(=O)CC1(c2ccccc2OC)CCOC(C(C)C)C1 (stereo not drawn) 14.7%, Cc1cccc(C)c1N1CCN(S(=O)(=O)N2CCCCC2)CC1 79.3%, CCOc1ccc(S(=O)(=O)N2CCCCCC2)c2ccccc12 129%, c1ccc2c(C[n+]3csc4ccccc43)cccc2c1 58%, O=S(=O)(Nc1ccccc1N1CCOCC1)c1ccc(Cl)s1 63%, COc1ccccc1N(CC(=O)N1CCCCC1)S(=O)(=O)c1ccccc1 169%, COc1ccc(S(=O)(=O)N2CCCC2)c(C)c1C 13.6%, CC1CCCC(C)N1C(=O)CN1CCN(c2nc(-c3ccc(F)cc3)cs2)CC1 (stereo not drawn) 20.4%

activation, inactive:
CCN(CC)S(=O)(=O)c1ccc2c3c(cccc13)C(=O)S2 10.5%, COc1ccc(N(CCC#N)S(=O)(=O)c2ccc(Cl)cc2)cc1 9.45%, COc1cc(/C=C(\C#N)c2nc3c(s2)CC(C)CC3)ccc1O (stereo not drawn) 6.5%
